Assay results as given in ChEMBL document CHEMBL1145460, “Novel vanilloid receptor-1 antagonists: 3. The identification of a second-generation clinical candidate with improved physicochemical and pharmacokinetic properties” (J Med Chem, 2007).
Converted amounts (≈) assume the structure as drawn. The source made the active and inactive calls. The rule behind the calls is not given here.

Experiments:
[1] = Solubility in 0.01N HCl; format: physicochemical
Procedure, shortened: (§1)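 Thermodynamic solubility determined in a high-throughput automated format; media 0.01 N HCl, PBS and simulated intestinal fluid.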

[2] = Clearance in Sprague-Dawley rat at 1 mg/kg, iv up to 6 hrs; format: ADME, organism-based; parameters: dose 1 mg/kg, route intravenous; conditions: in vivo
[3] = AUC (0 to infinity) in Sprague-Dawley rat at 1 mg/kg, iv up to 6 hrs; format: ADME, organism-based; parameters: time infinity, dose 1 mg/kg, route intravenous; conditions: plasma
[4] = Volume of distribution in Sprague-Dawley rat at 1 mg/kg, iv up to 6 hrs; format: ADME, organism-based; parameters: dose 1 mg/kg, route intravenous; conditions: in vivo, read-out: Vss
[5] = Half life in Sprague-Dawley rat at 1 mg/kg, iv; format: ADME, organism-based; parameters: dose 1 mg/kg, route intravenous; conditions: in vivo
[6] = AUC (0-inf) in Sprague-Dawley rat at 5 mg/kg, po up to 8 hrs; format: ADME, organism-based; parameters: time infinity, dose 5 mg/kg, route oral; conditions: plasma
Procedure, shortened: (§2)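 Fasted male Sprague-Dawley rats given 5 mg/kg orally as a suspension in 5% Tween 80/Oraplus; plasma sampled up to 8 h.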

[7] = Oral bioavailability in Sprague-Dawley rat at 5 mg/kg; format: ADME, organism-based; conditions: in vivo; procedure, shortened: as §2
[8] = Solubility in PBS; format: physicochemical; procedure, shortened: as §1
[9] = Solubility in SIF; format: physicochemical; procedure, shortened: as §1
[10] = AUC (0 to infinity) in Sprague-Dawley rat at 3 mg/kg, po up to 8 hrs; format: ADME, organism-based; parameters: time infinity, dose 3 mg/kg, route oral; conditions: plasma
Procedure, shortened: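 Fasted male Sprague-Dawley rats were given a single oral dose of 3 mg/kg as a suspension in 5% Tween 80/Oraplus. Plasma was sampled for up to 8 h, and AUC0-∞ was reported in ng·h/mL.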

[11] = molecular target: T1, Transient receptor potential cation channel subfamily V member 1 (Rattus norvegicus, UniProt O35433); test: Inhibition of rat TRPV1 expressed in CHO cells assessed as capsaicin-induced Ca2+ influx; format: cell-based
T1 sequence (O35433 whole entry): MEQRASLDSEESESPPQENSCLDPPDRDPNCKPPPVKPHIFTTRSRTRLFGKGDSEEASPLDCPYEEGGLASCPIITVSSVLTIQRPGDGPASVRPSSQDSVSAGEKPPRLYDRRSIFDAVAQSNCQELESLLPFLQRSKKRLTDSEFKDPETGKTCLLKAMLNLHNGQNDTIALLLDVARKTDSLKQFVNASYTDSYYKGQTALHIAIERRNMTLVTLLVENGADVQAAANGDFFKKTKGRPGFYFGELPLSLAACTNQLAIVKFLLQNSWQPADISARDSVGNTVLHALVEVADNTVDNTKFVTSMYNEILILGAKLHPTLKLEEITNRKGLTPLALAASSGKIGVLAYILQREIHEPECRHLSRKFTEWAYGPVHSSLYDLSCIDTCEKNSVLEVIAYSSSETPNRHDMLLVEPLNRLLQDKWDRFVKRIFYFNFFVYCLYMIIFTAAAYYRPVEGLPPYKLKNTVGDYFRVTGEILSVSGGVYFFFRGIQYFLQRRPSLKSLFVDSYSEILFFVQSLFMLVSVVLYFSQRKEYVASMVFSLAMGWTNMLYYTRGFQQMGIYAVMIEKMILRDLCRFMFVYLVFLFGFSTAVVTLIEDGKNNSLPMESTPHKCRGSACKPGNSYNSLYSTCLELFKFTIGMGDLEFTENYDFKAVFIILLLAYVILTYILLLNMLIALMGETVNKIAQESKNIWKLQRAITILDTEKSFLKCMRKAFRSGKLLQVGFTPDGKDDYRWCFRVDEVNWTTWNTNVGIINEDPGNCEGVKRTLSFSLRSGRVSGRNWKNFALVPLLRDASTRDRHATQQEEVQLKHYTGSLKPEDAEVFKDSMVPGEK

[12] = molecular target: T1, Transient receptor potential cation channel subfamily V member 1; test: Inhibition of rat TRPV1 expressed in CHO cells assessed as acid-induced Ca2+ influx; format: cell-based
Rattus norvegicus [13] = test: Inhibition of capsaicin-induced flinching in rat at 10 mg/kg, po up to 8 hrs; format: functional, organism-based; parameters: dose 10 mg/kg
Procedure, shortened: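 Rats given 10 mg/kg orally; capsaicin-induced flinching challenged at intervals up to 8 h after dosing.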

Rattus norvegicus [14] = species: Rattus norvegicus; test: Reduction of thermal hyperalgesia in rat model of CFA-induced inflammation in assessed as minimum effective dose; format: functional; conditions: read-out: MED
Procedure, shortened: (§3)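 Complete Freund's adjuvant injected to induce inflammatory thermal hyperalgesia in rats; oral dose-response, minimum effective dose determined, with corresponding plasma level measured.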

Rattus norvegicus [15] = species: Rattus norvegicus; test: Plasma concentration in rat model of CFA-induced inflammation; format: ADME, organism-based; conditions: in vivo; procedure, shortened: as §3
[16] = Clearance in Sprague-Dawley rat at 1 mg/kg, iv after 72 hrs; format: ADME, organism-based; parameters: dose 1 mg/kg, route intravenous; conditions: in vivo
[17] = Volume of distribution at steady state in Sprague-Dawley rat at 1 mg/kg, iv after 72 hrs; format: ADME, organism-based; parameters: dose 1 mg/kg, route intravenous; conditions: in vivo, read-out: Vss
[18] = Half life in Sprague-Dawley rat at 1 mg/kg, iv after 72 hrs; format: ADME, organism-based; parameters: dose 1 mg/kg, route intravenous; conditions: in vivo
[19] = Clearance in dog at 1 mg/kg, iv; format: ADME, organism-based, Canis lupus familiaris; parameters: dose 1 mg/kg, route intravenous; conditions: in vivo
Procedure, shortened: (§4)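 Fed male animals given 1 mg/kg intravenously in 80% PEG-400/H₂O.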

[20] = Volume of distribution at steady state in dog at 1 mg/kg, iv; format: ADME, organism-based, Canis lupus familiaris; parameters: dose 1 mg/kg, route intravenous; conditions: in vivo, read-out: Vss; procedure, shortened: as §4
[21] = Half life in dog at 1 mg/kg, iv; format: ADME, organism-based, Canis lupus familiaris; parameters: dose 1 mg/kg, route intravenous; conditions: in vivo; procedure, shortened: as §4
[22] = Oral bioavailability in dog at 3 mg/kg; format: ADME, organism-based, Canis lupus familiaris; conditions: in vivo
Procedure, shortened: (§5)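 Fasted male animals dosed orally at 3 mg/kg, vehicle 10% Pluronic F108 in either Oraplus or H₂O.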

[23] = Clearance in monkey at 1 mg/kg, iv; format: ADME, organism-based, Macaca mulatta; parameters: dose 1 mg/kg, route intravenous; conditions: rhesus monkey, in vivo; procedure, shortened: as §4
[24] = Volume of distribution at steady state in monkey at 1 mg/kg, iv; format: ADME, organism-based, Macaca mulatta; parameters: dose 1 mg/kg, route intravenous; conditions: rhesus monkey, in vivo, read-out: Vss; procedure, shortened: as §4
[25] = Half life in monkey at 1 mg/kg, iv; format: ADME, organism-based, Macaca mulatta; parameters: dose 1 mg/kg, route intravenous; conditions: rhesus monkey, in vivo; procedure, shortened: as §4
[26] = Oral bioavailability in monkey at 3 mg/kg; format: ADME, organism-based, Macaca mulatta; conditions: rhesus monkey, in vivo; procedure, shortened: as §5
Rattus norvegicus [27] = test: Suppression of capsaicin-evoked paw flinching in orally dosed rat; format: functional; conditions: po
Rattus norvegicus [28] = species: Rattus norvegicus; test: Plasma concentration in rat with capsaicin-evoked paw flinching; format: ADME, organism-based; conditions: in vivo

For `CC(=O)Nc1nc2c(Oc3cc(N4CCN(C(C)c5cccc(F)c5)CC4)ncn3)cccc2s1` (centres undefined), the solubility [1] was no less than 200 µg/mL and the clearance [2] was 53.3 mL/min/kg.

Work on `CC(=O)Nc1nc2c(Oc3cc(N4CCN(C(C)c5ccc(F)cc5)CC4)ncn3)cccc2s1` (centres undefined) yielded a solubility [1] of no less than 200 µg/mL, a clearance [2] of 18.3 mL/min/kg and an AUC(0-inf) [3] of 1000 ng·h/mL. For the same compound, the Vd [4] was 2.9 L/kg, the half-life [5] was 2.4 h and the AUC(0-inf) [6] was 1800 ng·h/mL. It also gave a bioavailability [7] of 35%, a solubility [8] of 5 µg/mL (≈ 10.2 µM) and a solubility [9] of 34 µg/mL (≈ 69 µM).

`CC(=O)Nc1nc2c(Oc3cc(-c4ccc(C(F)(F)F)cc4)ncn3)cccc2s1` [AMG-517] gave a solubility [1] of less than 1 µg/mL, a Vd [4] of 1.6 L/kg and an AUC(0-inf) [10] of 12500 ng·h/mL. For the same compound, the bioavailability [7] was 32% and the solubility [8] was less than 1 µg/mL.

`CCC(c1ccccc1)N1CCN(c2cc(Oc3cccc4sc(NC(C)=O)nc34)ncn2)CC1` (centres undefined) showed a solubility [1] of no less than 200 µg/mL.

Compound `CC(=O)Nc1nc2c(Oc3cc(N4CCN(CC(C)(C)C)CC4)ncn3)cccc2s1` has an IC50 [11] of 3 nM, an IC50 [12] of 5 nM and a solubility [1] of no less than 200 µg/mL. It also gave a clearance [2] of 25 mL/min/kg.

For `CC(=O)Nc1nc2c(Oc3cc(N4CCN(CCc5ccccc5)CC4)ncn3)cccc2s1`, the solubility [1] was no less than 200 µg/mL.

`COc1ccc(C(C)N2CCN(c3cc(Oc4cccc5sc(NC(C)=O)nc45)ncn3)CC2)cc1` (centres undefined) gave a solubility [1] of no less than 200 µg/mL.

Compound `CC(=O)Nc1nc2c(Oc3cc(N4CCN(C(C)c5ccccc5F)CC4)ncn3)cccc2s1` (centres undefined) has a solubility [1] of no less than 200 µg/mL and a clearance [2] of 50 mL/min/kg.

`CC(=O)Nc1nc2c(Oc3cc(N4CCN(C(C)c5ccccc5)CC4)ncn3)cccc2s1` (centres undefined) gave a solubility [1] of no less than 200 µg/mL and a clearance [2] of 65 mL/min/kg.

Work on `CC(=O)Nc1nc2c(Oc3cc(N4CCOCC4)ncn3)cccc2s1` yielded an IC50 [11] greater than 4000 nM, an IC50 [12] greater than 4000 nM and a solubility [1] of 32 µg/mL (≈ 86.2 µM).

For `CC(=O)Nc1nc2c(Oc3cc(N4CCN(Cc5ccccc5)CC4)ncn3)cccc2s1`, the solubility [1] was no less than 200 µg/mL.

`CC(=O)Nc1nc2c(Oc3cc(C4=CCC(C(F)(F)F)CC4)ncn3)cccc2s1` (centres undefined) gave an IC50 [11] of 27 nM, an IC50 [12] of 2.4 nM and a solubility [1] of 13 µg/mL (≈ 29.9 µM).

Compound `CC(=O)Nc1nc2c(Oc3cc(N4CCN(C(C)(C)c5ccccc5)CC4)ncn3)cccc2s1` has a solubility [1] of no less than 200 µg/mL.

In the case of `CC(=O)Nc1nc2c(Oc3cc(C4CCC(C(F)(F)F)CC4)ncn3)cccc2s1` (centres undefined), the IC50 [11] is reported as 350 nM, the IC50 [12] is reported as 10 nM and the solubility [1] is reported as 5 µg/mL (≈ 11.5 µM).

`CC(=O)Nc1nc2c(Oc3cc(N4CCN(C(c5ccccc5)c5ccccc5)CC4)ncn3)cccc2s1` showed a solubility [1] of 46 µg/mL (≈ 85.7 µM).

`CC(=O)Nc1nc2c(Oc3cc(N4CCC(C(F)(F)F)CC4)ncn3)cccc2s1` gave an IC50 [11] of 330 nM, an IC50 [12] of 19 nM and a solubility [1] of 9 µg/mL (≈ 20.6 µM).

Compound `CC(=O)Nc1nc2c(Oc3cc(N4CCN(C(C)c5ccc(C(F)(F)F)cc5)CC4)ncn3)cccc2s1` (centres undefined) has an IC50 [11] of 5 nM, an IC50 [12] of 1.8 nM and a solubility [1] of no less than 200 µg/mL. For the same compound, the clearance [2] was 23.3 mL/min/kg, the AUC(0-inf) [3] was 720 ng·h/mL and the Vd [4] was 4.5 L/kg. For the same compound, the half-life [5] was 2.7 h, the AUC(0-inf) [6] was 120 ng·h/mL and the bioavailability [7] was 3%. For the same compound, the solubility [8] was 5 µg/mL (≈ 9.22 µM) and the solubility [9] was 121 µg/mL (≈ 223 µM).

Compound `CC(=O)Nc1nc2c(Oc3cc(N4CCN(CC(F)(F)F)CC4)ncn3)cccc2s1` has an IC50 [11] of 380 nM, an IC50 [12] of 120 nM and a solubility [1] of no less than 200 µg/mL.

With `CC(=O)Nc1nc2c(Oc3cc(N4CCN([C@@H](C)c5ccc(F)cc5)CC4)ncn3)cccc2s1` the solubility [1] was no less than 200 µg/mL, the clearance [2] was 30 mL/min/kg and the AUC(0-inf) [3] was 550 ng·h/mL. For the same compound, the Vd [4] was 5.7 L/kg, the half-life [5] was 2.5 h and the AUC(0-inf) [6] was 2550 ng·h/mL. For the same compound, the bioavailability [7] was 93%, the solubility [8] was 31 µg/mL (≈ 62.9 µM) and the solubility [9] was 121 µg/mL (≈ 246 µM).

For `CC(=O)Nc1nc2c(Oc3cc(N4CCNCC4)ncn3)cccc2s1`, the IC50 [11] was greater than 4000 nM, the IC50 [12] was greater than 4000 nM and the solubility [1] was 173 µg/mL (≈ 467 µM).

In the case of `CC(=O)Nc1nc2c(Oc3cc(N4CCN([C@H](C)c5ccc(F)cc5)CC4)ncn3)cccc2s1`, the Activity (Rattus norvegicus [13]) is reported as “Active”, the minimal effective dose (Rattus norvegicus [14]) is reported as 1 mg/kg and the Cp (Rattus norvegicus [15]) is reported as 70 ng/mL. For the same compound, the clearance [16] was 13.8 mL/min/kg, the Vd [17] was 2.6 L/kg and the half-life [18] was 3.8 h. The solubility [1] was no less than 200 µg/mL, the clearance [2] was 13.3 mL/min/kg and the AUC(0-inf) [3] was 1200 ng·h/mL. For the same compound, the Vd [4] was 2.8 L/kg, the half-life [5] was 2.7 h and the AUC(0-inf) [6] was 3100 ng·h/mL. For the same compound, the bioavailability [7] was 51%, the solubility [8] was 7 µg/mL (≈ 14.2 µM) and the solubility [9] was 64 µg/mL (≈ 130 µM). It also gave a clearance [19] of 40 mL/min/kg, a Vd [20] of 4 L/kg and a half-life [21] of 2.7 h. It also gave a bioavailability [22] of 83%, a clearance [23] of 6.67 mL/min/kg and a Vd [24] of 0.9 L/kg. For the same compound, the half-life [25] was 3.2 h, the bioavailability [26] was 12% and the ED50 (Rattus norvegicus [27]) was 1.9 mg/kg. For the same compound, the Cp (Rattus norvegicus [28]) was 128 ng/mL.

With `CC(=O)Nc1nc2c(Oc3cc(N4CCN(c5ccccc5)CC4)ncn3)cccc2s1` the solubility [1] was 1.5 µg/mL (≈ 3.36 µM) and the clearance [2] was 16.7 mL/min/kg.

For `CC(=O)Nc1nc2c(Oc3cc(N4CCN(C(C)C)CC4)ncn3)cccc2s1`, the solubility [1] was no less than 200 µg/mL.

Work on `CC(=O)Nc1nc2c(Oc3cc(N4CCN(C(C)(C)C)CC4)ncn3)cccc2s1` yielded an IC50 [11] of 1500 nM, an IC50 [12] greater than 4000 nM and a solubility [1] of no less than 200 µg/mL.
